{"data": "Results pooled from the literature", "target": "Casein kinase I isoform alpha (CSNK1A1, Homo sapiens, UniProt P48729)", "One construct used (P48729 1-304)": "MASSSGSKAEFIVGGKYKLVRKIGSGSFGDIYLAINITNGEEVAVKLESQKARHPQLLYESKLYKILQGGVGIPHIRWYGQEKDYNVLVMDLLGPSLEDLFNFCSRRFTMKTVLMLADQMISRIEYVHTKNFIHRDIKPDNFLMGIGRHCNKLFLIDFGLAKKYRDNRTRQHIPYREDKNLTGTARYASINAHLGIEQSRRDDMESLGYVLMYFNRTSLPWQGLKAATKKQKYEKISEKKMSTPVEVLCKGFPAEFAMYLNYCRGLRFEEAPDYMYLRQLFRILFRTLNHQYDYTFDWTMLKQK", "note": "Each line is one published result; the experiments were not run side by side."}
{"Compound": "COc1ccc2[nH]c3c4[nH]c5ccc(OC)cc5c4c4c(c3c2c1)C(=O)NC4=O", "test": "binding", "setting": "1 µM", "endpoint": "remaining binding", "value": "62%"}
{"Compound": "CO[C@@H]1[C@H](N(C)C(=O)c2ccccc2)C[C@H]2O[C@]1(C)n1c3ccccc3c3c4c(c5c6ccccc6n2c5c31)C(=O)NC4", "test": "enzyme activity, inhibitor", "setting": "1 µM", "endpoint": "inhibition", "value": "33%"}
{"Compound": "COc1ccc2oc(-c3ccc4nc(N)oc4c3)c/c(=N\\c3ccccc3NC(=O)CCN)c2c1", "test": "binding", "setting": "1 µM", "endpoint": "remaining binding", "value": "102%"}
{"Compound": "Cc1cc(O)c(-c2ccc([C@@H](C)CN(C)C)cc2)c2c1[nH]c(=O)c1sccc12", "test": "enzyme activity, inhibitor", "setting": "0.1 µM", "endpoint": "inhibition", "value": "6.33%"}
{"Compound": "c1cc(-c2cnn3cc(-c4ccc(OCCN5CCCCC5)cc4)cnc23)ccn1", "test": "binding, SPR", "endpoint": "kon", "value": "2.49e+09 M⁻¹ s⁻¹"}
{"Compound": "CC#CC(=O)N1CCC[C@H]1c1nc(-c2ccc(C(=O)Nc3ccccn3)cc2)c2c(N)nccn12", "test": "enzyme activity, inhibitor", "setting": "1 µM", "endpoint": "inhibition", "value": "21%"}
{"Compound": "C[C@H]1CC[C@H](n2c3cnccc3c3cnc(Nc4ccc5c(n4)CCN(C(=O)CO)C5)nc32)CC1", "test": "cell-free assay", "setting": "1 µM", "endpoint": "remaining signal", "value": "94%"}
{"Compound": "CCCCC(=O)Nc1ccc(-c2ccc3ncn(CCC)c(=O)c3c2)cn1", "test": "binding, competition with immobilised ligand", "setting": "0.5 µM", "endpoint": "remaining binding", "value": "89%"}
{"Compound": "c1cc(Nc2cc(C3CC3)n[nH]2)nc(Nc2ccc3nc[nH]c3c2)n1", "test": "binding, SPR", "endpoint": "kon", "value": "5.43e+08 M⁻¹ s⁻¹"}
{"Compound": "CC(C)S(=O)(=O)c1ccc2nccc(Nc3ccc4sc(C5CCCC5)nc4c3)c2c1", "test": "enzyme activity, inhibitor", "setting": "1 µM", "endpoint": "activity vs control", "value": "103%"}
{"Compound": "C1=C/COCc2cc(ccc2OCCN2CCCC2)Nc2nccc(n2)-c2cccc(c2)COC/1", "test": "binding", "setting": "0.1 µM", "endpoint": "remaining binding", "value": "85%"}
